Data set [1] can be described thus: 1-Octanol-phosphate buffered saline partition coefficient of the compound at pH 7.4.
The test system of data set [2] is BGC-823. As to the kind of experiment: Cytotoxicity against human BGC823 cells assessed as cell death preincubated for 5 hrs in dark condition followed by irradiation with a 532 nm laser of 20 J/cm2 for 1000 seconds measured after 24 hrs by MTT assay. The note with it: BGC-823, light or radiation study. The data set is classed as functional, cell-based. Put shortly:
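BGC823 cells in DMEM/5% FBS seeded at 5 × 10^5 cells/mL, 24 h at 37 °C, 5% CO2; photosensitizer (0, 19, 38, 57, 76 nM) in FBS-free DMEM, 5 h in dark; medium replaced, 532 nm laser irradiation 20 J/cm2 (20 mW/cm2) for 1000 s; 24 h dark; MTT 90 min, DMSO, OD 570 nm. IC50 = concentration killing 50% of cells.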
(In general: Formazan colour is commonly taken as a measure of viable cells.)

For data set [3], the system named is BGC-823. The experiment in a line: Cytotoxicity against human BGC823 cells assessed as cell death up to 76 nM after 24 hrs by MTT assay. Format: functional, cell-based. Summed up:
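Dark toxicity: BGC823 cells in DMEM/5% FBS seeded at 5 × 10^5 cells/mL, 24 h at 37 °C, 5% CO2; photosensitizer (0–76 nM) in FBS-free DMEM 5 h in dark; fresh medium, no irradiation, 24 h in dark; survival by MTT (90 min), formazan in DMSO, OD 570 nm.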

Data set [4] in a line: Photosensitization activity of the compound assessed as singlet oxygen production by DPA-bleaching method. Format: physicochemical.
Data set [5] is described as follows: Solubility of the compound in phosphate buffered saline at pH 7.4 after 12 hrs. Format: physicochemical. Summed up: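 Compound dissolved in PBS (pH 7.4) at a series of concentrations, kept 12 h in dark; absorption spectra recorded and absorbance plotted against concentration to derive solubility; mean of three independent experiments ± SEM.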
The nature of data set [6]: Drug uptake in liposomes after 2 hrs. Format: ADME, subcellular, Liposome. The note with it: artificial membrane. Summed up: (§1)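 Liposomes of egg phosphatidylcholine and cholesterol (film-ultrasonic method), 0.08 g/L in PBS pH 7.4. Compound from DMSO stock (2 mg/mL) diluted in PBS to 0–8 μM final, added to liposomes with stirring; absorption spectra recorded over time; peak absorbance plotted against concentration at the equilibration time (2, 4 or 5 h, depending on compound).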

Data set [7] can be described thus: Drug uptake in liposomes after 5 hrs. The data set is classed as ADME, subcellular, Liposome. The note with it: artificial membrane. Summed up: as §1
Data set [8] has as its system BGC-823. The experiment in a line: Cellular uptake in human BGC823 cells at 1 uM after 5 hrs by laser confocal fluorescence microscope analysis. The data set is classed as ADME, cell-based. As to conditions: bgc-823, 5 h. Summed up:
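BGC823 cells seeded on coverslips at 1 × 10^5, grown overnight at 37 °C, 5% CO2; medium removed, incubated with compound (1 μM) 5 h at 37 °C; rinsed three times with PBS, imaged by confocal microscopy with 488 nm argon laser excitation, emission 650–750 nm collected. Control without photosensitizer.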

Data set [9] is described as follows: Drug uptake in liposomes after 4 hrs. The data set is classed as ADME, subcellular, Liposome. As to conditions: artificial membrane. Put shortly: as §1

SMILES strings stand for the structures. ≈ marks a conversion by molar mass, not a printed value. Calls of active or inactive are those of the source. The calls are words filed in the database; no cut-off is given here.

For the compound `COc1c2c3c4c(c(OC)c(=O)c5c(O)cc(OC)c(c6c(OC)cc(O)c(c1=O)c63)c54)C(/C(C)=N/CCCCS(=O)(=O)O)=C(C)C2`, the PC in data set [1] was 7.5. In data set [2], the IC50 (usually the concentration at which inhibition is half-maximal) worked out at 54 nM. The result in data set [3] was inactive. The Activity in [4] is 0.94. Besides, in data set [5], the concentration in solution (solubility at 12 h) was 3900 µg/mL (≈ 5.88 mM).
For `COc1c2c3c4c(c(NCCS(=O)(=O)O)c(=O)c5c(O)cc(OC)c(c6c(OC)cc(O)c(c1=O)c63)c54)CC(C)=C2C(C)=O`, the PC in [1] turned out to be 2.2. This compound also gave a Drug uptake in [6] of 3 µM. In addition, in [5], the solubility (commonly the concentration that dissolves in the medium under given conditions) at 12 h was 9200 µg/mL (≈ 14.8 mM).
Compound `COc1c2c3c4c(c(OC)c(=O)c5c(O)cc(OC)c(c6c(OC)cc(O)c(c1=O)c63)c54)C(/C(C)=N/CCCS(=O)(=O)O)=C(C)C2` showed a PC in data set [1] of 4.8. The compound also returned a solubility at 12 h in data set [5] of 6600 µg/mL (≈ 10.2 mM).
Consider `COC1=C(C(C)=O)C2=C(C)Cc3c(OC)c(=O)c(O)c4cc(OC)c5c(OC)cc(O)c6c(c2c3c4c56)C1=O`, for which the Drug uptake in [7] was 7 µM. Also, the IC50 in data set [2] came to 40 nM. In [3], the outcome was inactive. The Activity in data set [4] amounted to 0.76. The compound also gave a solubility at 12 h in data set [5] of 4.6 µg/mL (≈ 0.0087 mM).
Turning to `COc1c2c3c4c(c(OC)c(=O)c5c(O)cc(OC)c(c6c(OC)cc(O)c(c1=O)c63)c54)C(/C(C)=N/CCCCCCS(=O)(=O)O)=C(C)C2`, the Activity in [4] was 1.01. This compound had a solubility at 12 h in data set [5] of 200 µg/mL (≈ 0.289 mM).
In data set [1], `COc1c2c3c4c(c(OC)c(=O)c5c(O)cc(OC)c(c6c(OC)cc(O)c(c1=O)c63)c54)C(/C(C)=N/CCCCCS(=O)(=O)O)=C(C)C2` came in with a PC of 9. The IC50 in [2] was determined as 22 nM. The figures for the Drug uptake entry in data set [8] and in [9] were “Active” and 6.5 µM, respectively. Further, the result in [3] was inactive. In addition, in data set [4], the Activity is listed as 0.98. Also, in data set [5], the concentration in solution (solubility at 12 h) came to 1700 µg/mL (≈ 2.51 mM).

(Values after ChEMBL document CHEMBL2029255, “Quantitative and site-directed chemical modification of hypocrellins toward direct drug delivery and effective photodynamic activity” (J Med Chem, 2012).)
